CR mimetic SO = reduction of superoxide in aged yeast, primary screen, HTS. S. cerevisiae aged cells, superoxide DHE fluorescence; hits give low values. superoxide response (% of plate mean), % at 10 µM. 330,000 compounds, 0.18% hits;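 active = superoxide response under a set limit, about three screen SD below normal, cut at about 65% in these data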;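 also: yeast aged for seven days with compound at 30 °C before DHE staining; 100% = average MFI of all compound-treated wells on the plate with controls excluded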
beta cell repl = inducers of MIN6 beta-cell proliferation, primary screen, ATP luminescence, uHTS; MIN6 cells proliferation, ATPlite luminescence, 48 h; cells starved in 0.2% serum; 100% = growth in 10% serum; proliferation, % at 10 µM; 330,000 compounds, 0.29% hits;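 active = compounds whose signal lies at least 3.5 SD above the mean of all wells on their plate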;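 also: 0% = DMSO-treated cells in low-serum medium and 100% = 10% serum control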
Rev-erbA mod = modulators of Rev-erb alpha DNA binding, primary screen, biochemical, FITC-DNA, fluorescence polarization, uHTS. Rev-erbα–FITC-DNA binding, 90 min. activity, % at 10 µM. 370,000 compounds, 0.79% hits;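 active = activity above about 14%, limit read from the data; passing the limit was not always enough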;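 also: 0% = DMSO wells with 35 nM protein and 100% = DMSO wells with 750 nM protein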
Target sequence (P20393 whole entry, looked up): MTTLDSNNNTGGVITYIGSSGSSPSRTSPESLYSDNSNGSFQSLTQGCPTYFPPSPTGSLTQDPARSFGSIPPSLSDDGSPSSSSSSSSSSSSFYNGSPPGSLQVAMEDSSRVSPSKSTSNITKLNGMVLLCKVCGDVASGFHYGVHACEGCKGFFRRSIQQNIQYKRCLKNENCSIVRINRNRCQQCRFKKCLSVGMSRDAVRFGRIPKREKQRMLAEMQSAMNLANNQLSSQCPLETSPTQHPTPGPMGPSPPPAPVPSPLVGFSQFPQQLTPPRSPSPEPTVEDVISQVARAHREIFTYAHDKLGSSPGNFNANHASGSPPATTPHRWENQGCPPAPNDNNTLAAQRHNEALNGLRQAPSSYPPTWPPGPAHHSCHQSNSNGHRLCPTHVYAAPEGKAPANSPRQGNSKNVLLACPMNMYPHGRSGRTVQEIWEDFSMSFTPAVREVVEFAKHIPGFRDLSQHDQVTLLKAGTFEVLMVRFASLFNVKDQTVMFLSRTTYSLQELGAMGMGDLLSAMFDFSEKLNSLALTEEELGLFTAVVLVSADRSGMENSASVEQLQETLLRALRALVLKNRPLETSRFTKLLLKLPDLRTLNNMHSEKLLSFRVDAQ
UCH37 DUB inh = inhibitors of human UCH37 deubiquitinase, primary screen, biochemical, Ub-AMC cleavage, fluorescence. inhibition, % (no concentration beside the values). Ubiquitin carboxyl-terminal hydrolase isozyme L5 (Homo sapiens), Q9Y5K5. purified proteasome/UCH37. 330,000 compounds, 0.33% hits;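 active = mean inhibition over replicate wells above about 20%, limit read from the data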;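 also: 0% = compound-free wells with enzyme and 100% = wells lacking proteasome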
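Material: human UCH37 enzyme supplied as purified proteasome complex / Amount: 0.15 nM proteasome as dispensed / Buffer or medium: pH 7.4 Tris-HCl (50 mM) with ovalbumin, ATP-MgCl2, DTT / Times: preincubation 30 min, reaction 25 min, room temperature / Technique: AMC fluorescence from Ub-AMC cleavage, excitation 355 nm, emission 460 nm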
Rce1 inhib = yeast Rce1p protease inhibitors, primary screen, biochemical, fluorescence, cell-free homogeneous | calls only | AID 2563, 2010 | CAAX prenyl protease 2 (Saccharomyces cerevisiae (strain ATCC 204508 / S288c)), Q03530 | 290,000 compounds, 0.27% hits | yeast membranes, quenched prenylated peptide cleavage fluorescence;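 active = fall in fluorescence gain of 50% or more versus controls, with final raw signal at or below 3038400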;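 also: plate controls were neutral control wells for no effect and wells lacking membranes for full effect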
PG9 binder = binders of HIV-1 gp120 antibody PG9, primary screen, biochemical, TR-FRET; TR-FRET gp120-PG9 antibody binding; inhibition, % at 6.7 µM; 360,000 compounds, 0.43% hits; AID 624416, 2012; in the data active = inhibition above about 8.5%
UCH37 reconfirm = retest of human UCH37 deubiquitinase inhibitors, confirmation, biochemical, Ub-AMC cleavage rate, fluorescence | AID 624100, 2012 | inhibition, % at 20 µM | shares compounds with UCH37 DUB inh | Proteasome-bound UCH37 | 480 compounds, 27% hits;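 active = average inhibition over replicates above about 50%, so the earlier screening hit is confirmed, limit read from the data; inactive = the rest, counted as false positives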;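 also: based on cleavage rate fitted by regression over a 30 min kinetic read; 0% = proteasome plus Ub-AMC and 100% = Ub-AMC without proteasome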
Numbers without * were called inactive; i = inactive; · = no result given; ! = a repeat was not active. Shown are actives, neighbours in structure and some others; about 1.9% of the full set was active somewhere.

SMILES	CR mimetic SO	beta cell repl	Rev-erbA mod	UCH37 DUB inh	Rce1 inhib	PG9 binder	UCH37 reconfirm
Oc1ccc2ccccc2c1C=Nc1nc2c(s1)CCCC2	·	·	·	42.2*	·	·	24.9
COC/C=C/C1=CC2=CC(=O)C(C)(OC(=O)c3cnc4ccccc4n3)C(=O)C2=CN1C1CC1 (centres undefined)	92.7	-0.4	0.9	47.3*	i	1.5	23.8
N#CC1=C(N)NC(SCC(=O)Nc2ccccc2)=C(C#N)C12CCCC2	88.9	-3.7	6.9	37.5*	i	-2.9	33.9
COc1ccc(N(N=C2Sc3ccccc3C2=O)C(C)=O)cc1	·	·	·	77.7*	·	·	29.4
Oc1ccc(N=Nc2ccccc2-c2nn[nH]n2)c(O)c1	97.8	-0.4	15.7	26.9*	i	-3.6	25.8
CCCCCCCCCCCCCCCC[n+]1ccc(C=NO)cc1	·	·	·	53.0*	·	·	57.0*
CCOC(=O)CSC1=C(C#N)C(c2ccc(Cl)cc2)CC(=O)N1 (centres undefined)	100.4	-1.8	-9.6	2.5	i	-1.3	·
COCCNC(=O)/C(C#N)=C/c1ccc(N2CCOCC2)o1	114.9	-1.4	15.1	37.6*	i	-22.9	36.1
Clc1cccc(CN2CCc3c([nH]c4ccccc34)C2)c1	100.5	-4.4	-2.3	2.6	·	0.1	·
O=C(NC1=C(NC2CCS(=O)(=O)C2)C(=O)c2ccccc2C1=O)c1ccccc1 (centres undefined)	190.6	-6.1	0.7	62.3*	i	-11.4	59.8*
CCOC(=O)c1c(N2C(=O)C3CC(C)=C(C)CC3C2=O)sc(C)c1C (centres undefined)	114.4	-3.4	6.4	43.1*	i	0.6	63.9*
CSc1nnc(NC(=O)c2cc(=O)c3cc(C)cc(C)c3o2)s1	139.6	-2.4	8.3	34.2*	i	0.5	9.4
O=C(NN=CC1CCCCC1)c1ccccn1	·	·	·	0.3	·	·	·
C[C@@H]1NC(=O)[C@H](CCC(N)=O)NC(=O)c2cc([N+](=O)[O-])cc(I)c2NCC[C@@H](C(N)=O)NC1=O	99.0	0.7	·	50.4*	·	·	-0.9
Cc1cc(N=Nc2ccccc2C(=O)O)c(C)c(C)c1O	72.4	-1.8	18.4	25.4*	i	-0.7	39.1
Nc1cc(-c2cccc([N+](=O)[O-])c2)[nH]n1	125.7	0.6	0.2	39.1*	i	1.6	5.7
COc1ccc(-c2csc3nc(C(C)(C)C)oc(=O)c23)cc1OC	126.6	-1.5	1.6	6.3	i	-2.4	·
COc1cc(C=NNC(=O)CNC(=O)c2ccncc2)ccc1OC(C)=O	·	·	·	5.5	·	·	·
Cc1ccc(C(=O)NNc2cc(N3CCCC3)nc(N3CCCC3)n2)cc1	106.3	-5.2	·	49.3*	i	·	50.1*
COCCCNC(=S)NNC(=O)c1ccc2c(c1)OCO2	97.3	-0.6	-6.2	37.3*	i	0.1	21.9
COc1ccc2c(c1)c(=O)oc1cc(O)ccc12	109.2	-3.2	1.3	-16.6	i	0.4	·
O=C1C=C(N2CCOCC2)c2ccccc2C1=O	119.9	-5.7	-3.9	97.4*	i	-9.7	130.5*
CC(C)c1ccc(NC(=O)C2CC(=O)N=C(N)S2)cc1 (centres undefined)	100.3	2.4	0.4	25.8*	i	2.6	55.3*
COCCNC(=O)/C(C#N)=C/c1ccc(-c2ccc(OC)cc2[N+](=O)[O-])o1	93.7	-3.6	7.3	51.9*	i	-2.0	30.3
COc1ccccc1C=NNC(=O)c1nnn(-c2nonc2N)c1CSC1=NCCS1	·	·	·	5.3	·	·	·
O=C(O)c1cccc(NC2=C(N3CCOCC3)C(=O)c3ccccc3C2=O)c1	191.7	-0.8	-0.7	28.1*	i	-3.8	14.4

Source: PubChem BioAssay (several laboratories)
